Tests used:
Type in all cases: functional
ACHN = test: Growth inhibition of human ACHN cells after 48 hrs by sulforhodamine B assay
IGROV-1 = test: Growth inhibition of human IGROV1 cells after 48 hrs by sulforhodamine B assay; conditions: IGROV-1, 48 h
Method in brief: (§1)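 NCI 60-human-tumor-cell-line panel, with compounds tested over a 5-log dose range. Values are taken from dose-response curves as log10 molar concentrations: GI50 is 50% net growth inhibition, TGI is total growth inhibition, and LC50 is 50% net cell death.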

NCI-H460 = test: Anticancer activity against human NCI-H460 cells assessed as cell growth at 100 uM after 48 hrs by sulforhodamine B assay; conditions: NCI-H460, 48 h, read-out: Activity
HT-29 = test: Growth inhibition of human HT-29 cells after 48 hrs by sulforhodamine B assay; conditions: HT-29, 48 h; method in brief: as §1
MCF7 = test: Growth inhibition of human MCF7 cells after 48 hrs by sulforhodamine B assay; conditions: MCF7, 48 h; method in brief: as §1
UO-31 = test: Growth inhibition of human UO31 cells after 48 hrs by sulforhodamine B assay; conditions: UO-31, 48 h
Method in brief: (§2)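 Run in the NCI 60-human-tumour-cell-line panel, tested over a 5-log dose range. Dose–response curves gave three values per cell line, each as a log10 molar concentration: GI50 (50% inhibition of net cell growth), TGI (total inhibition of net growth) and LC50 (50% net cell death). The mean graph midpoint is the arithmetic mean over all lines, with insensitive lines entered at the highest concentration tested.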

MOLT-4 = test: Growth inhibition of human MOLT4 cells after 48 hrs by sulforhodamine B assay; conditions: MOLT-4, 48 h; method in brief: as §1
NCI-H226 = test: Growth inhibition of human NCI-H226 cells after 48 hrs by sulforhodamine B assay; conditions: NCI-H226, 48 h; method in brief: as §1
Malme-3M = test: Growth inhibition of human MALME-3M cells after 48 hrs by sulforhodamine B assay; method in brief: as §1
HOP-62 = test: Growth inhibition of human HOP62 cells after 48 hrs by sulforhodamine B assay; conditions: HOP-62, 48 h; method in brief: as §1
HOP-92 = test: Growth inhibition of human HOP92 cells after 48 hrs by sulforhodamine B assay; conditions: HOP-92, 48 h; method in brief: as §1
CCRF-CEM = test: Growth inhibition of human CCRF-CEM cells after 48 hrs by sulforhodamine B assay; method in brief: as §1
HCT-15 = test: Growth inhibition of human HCT15 cells after 48 hrs by sulforhodamine B assay; conditions: HCT-15, 48 h; method in brief: as §1
UACC-62 = test: Growth inhibition of human UACC62 cells after 48 hrs by sulforhodamine B assay; conditions: UACC-62, 48 h; method in brief: as §2
SK-MEL-2 = test: Growth inhibition of human SK-MEL-2 cells after 48 hrs by sulforhodamine B assay; conditions: SK-MEL-2, 48 h; method in brief: as §1
SK-MEL-28 = test: Growth inhibition of human SK-MEL-28 cells after 48 hrs by sulforhodamine B assay; conditions: SK-MEL-28, 48 h; method in brief: as §1
OVCAR-3 = test: Growth inhibition of human OVCAR-3 cells after 48 hrs by sulforhodamine B assay; conditions: OVCAR-3, 48 h; method in brief: as §1
SF-268 = test: Growth inhibition of human SF268 cells after 48 hrs by sulforhodamine B assay; conditions: SF-268, 48 h; method in brief: as §1
NCI-H322M = test: Growth inhibition of human NCI-H322M cells after 48 hrs by sulforhodamine B assay; method in brief: as §1
SF-539 = test: Growth inhibition of human SF539 cells after 48 hrs by sulforhodamine B assay; conditions: SF-539, 48 h; method in brief: as §1
K562 = test: Growth inhibition of human K562 cells after 48 hrs by sulforhodamine B assay; conditions: K562, 48 h; method in brief: as §1
SK-MEL-5 = test: Growth inhibition of human SK-MEL-5 cells after 48 hrs by sulforhodamine B assay; conditions: SK-MEL-5, 48 h; method in brief: as §1
HL-60(TB) = test: Growth inhibition of human HL-60(TB) cells after 48 hrs by sulforhodamine B assay; conditions: HL-60, 48 h
Method in brief: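 Tested only on compounds active in a three-line prescreen, in the NCI 60-human-tumour-cell-line panel over a 5-log dose range. Values come from dose–response curves as log10 molar GI50, the concentration inhibiting 50% net cell growth. Log10 TGI (total growth inhibition) and log10 LC50 (50% net cell death) were derived too. Mean graph midpoints include insensitive lines at the highest concentration tested.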

T47D = test: Growth inhibition of human T47D cells after 48 hrs by sulforhodamine B assay; method in brief: as §2
NCI-H522 = test: Growth inhibition of human NCI-H522 cells after 48 hrs by sulforhodamine B assay; conditions: NCI-H522, 48 h; method in brief: as §1
OVCAR-4 = test: Growth inhibition of human OVCAR4 cells after 48 hrs by sulforhodamine B assay; conditions: OVCAR-4, 48 h; method in brief: as §1
UACC-257 = test: Growth inhibition of human UACC257 cells after 48 hrs by sulforhodamine B assay; conditions: UACC-257, 48 h; method in brief: as §2
[1] = read-out: pLC50 (the source's name) (converted)

Q: Which results are given for `COc1ccc(CNc2nc3cc(N)cc(N)c3nc2-c2ccccc2)cc1OC`?
A: GI50 (ACHN): 13.8 µM; CC50 (ACHN; [1]): 81.3 µM; TGI (ACHN; read-out: pTGI (converted)): 33.1 µM; GI50 (IGROV-1): 11.5 µM; CC50 (IGROV-1; [1]): > 100 µM; TGI (IGROV-1; read-out: pTGI (converted)): 40.7 µM; growth at 100 µM (NCI-H460): 3%; GI50 (HT-29): 1860 nM; LC50 (HT-29): > 100 µM; TGI (HT-29; read-out: pTGI (converted)): 24.5 µM; GI50 (MCF7): 25.7 µM; CC50 (MCF7; [1]): > 100 µM; TGI (MCF7; read-out: pTGI (converted)): > 100 µM; GI50 (UO-31): 13.5 µM; CC50 (UO-31; [1]): > 100 µM; TGI (UO-31; read-out: pTGI (converted)): 45.7 µM; GI50 (MOLT-4): 3.47 µM; LC50 (MOLT-4): > 100 µM; TGI (MOLT-4; read-out: pTGI (converted)): > 100 µM; GI50 (NCI-H226): 14.5 µM; LC50 (NCI-H226): 64.6 µM; TGI (NCI-H226; read-out: pTGI (converted)): 30.9 µM; GI50 (Malme-3M): 5.62 µM; CC50 (Malme-3M; [1]): 47.9 µM; TGI (Malme-3M; read-out: pTGI (converted)): 18.6 µM; GI50 (HOP-62): 18.2 µM; LC50 (HOP-62): 64.6 µM; TGI (HOP-62; read-out: pTGI (converted)): 34.7 µM; GI50 (HOP-92): 13.5 µM; LC50 (50% net cell death) (HOP-92): 66.1 µM; TGI (HOP-92; read-out: pTGI (converted)): 29.5 µM; GI50 (CCRF-CEM): 3.47 µM; LC50 (CCRF-CEM): > 100 µM; TGI (CCRF-CEM; read-out: pTGI (converted)): 70.8 µM; GI50 (HCT-15): 30.2 µM; LC50 (HCT-15): > 100 µM; TGI (HCT-15; read-out: pTGI (converted)): > 100 µM; GI50 (UACC-62): 12.9 µM; CC50 (UACC-62; [1]): 53.7 µM; TGI (UACC-62; read-out: pTGI (converted)): 26.3 µM; GI50 (SK-MEL-2): 8.71 µM; CC50 (SK-MEL-2; [1]): > 100 µM; TGI (SK-MEL-2; read-out: pTGI (converted)): 30.2 µM; GI50 (SK-MEL-28): 13.5 µM; CC50 (SK-MEL-28; [1]): 67.6 µM; TGI (SK-MEL-28; read-out: pTGI (converted)): 30.2 µM; GI50 (OVCAR-3): 1320 nM; CC50 (OVCAR-3; [1]): 8.51 µM; TGI (OVCAR-3; read-out: pTGI (converted)): 3.31 µM; GI50 (SF-268): 14.8 µM; LC50 (SF-268): > 100 µM; TGI (SF-268; read-out: pTGI (converted)): 60.3 µM; GI50 (NCI-H322M): 22.9 µM; LC50 (NCI-H322M): 100 µM; TGI (NCI-H322M; read-out: pTGI (converted)): 47.9 µM; GI50 (SF-539): 20 µM; LC50 (SF-539): > 100 µM; TGI (SF-539; read-out: pTGI (converted)): 45.7 µM; GI50 (K562): 6.03 µM; LC50 (K562): > 100 µM; TGI (K562; read-out: pTGI (converted)): > 100 µM; GI50 (SK-MEL-5): 10 µM; CC50 (SK-MEL-5; [1]): 77.6 µM; TGI (SK-MEL-5; read-out: pTGI (converted)): 27.5 µM; GI50 (HL-60(TB)): 3.16 µM; LC50 (HL-60(TB)): > 100 µM; TGI (HL-60(TB); read-out: pTGI (converted)): 81.3 µM; GI50 (T47D): 4.47 µM; CC50 (T47D; [1]): > 100 µM; TGI (T47D; read-out: pTGI (converted)): > 100 µM; GI50 (NCI-H522): 2690 nM; LC50 (NCI-H522): 63.1 µM; TGI (NCI-H522; read-out: pTGI (converted)): 6.31 µM; GI50 (OVCAR-4): 2690 nM; CC50 (OVCAR-4; [1]): 52.5 µM; TGI (OVCAR-4; read-out: pTGI (converted)): 7.41 µM; GI50 (UACC-257): 12.9 µM; CC50 (UACC-257; [1]): 55 µM; TGI (UACC-257; read-out: pTGI (converted)): 26.9 µM
